Columns and labels:
[1] = biological target: T1, Protein kinase C, PKC; classical (Rattus norvegicus) (UniProt P05696+P68403+P63319); experiment: Percent stimulation or inhibition of protein kinase C III activity for phosphatidylserine (PS) in the presence of [Ca2+].; assay type: protein assay; set-up: concentration or dose not given beside the values; conditions: values are per cent of control
Procedure, shortened: (§1)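 Purified type III (α) PKC from rat brain soluble fraction. Substrate calf thymus H1 histone with 0.1 mM Ca2+, 5 mM magnesium acetate, 10 μM [32P]ATP and 2 μg/mL phosphatidylserine, no diolein. Most compounds at 10⁻⁴ M, given as percent of control activity.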

MCF7S [2] = experiment: Cytostatic activity against MCF-7 cell proliferation; assay type: functional, Homo sapiens
Procedure, shortened: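 MCF7 (ER-positive) human breast cancer cells grown in 24-well plates in phenol red-free medium with 5% dextran-coated charcoal, with 10⁻⁶ M E₂ added. Cells exposed to compound for 6 days, then DNA measured and expressed as percent of E₂-alone DNA. Triplicate wells per experiment; values are means of two experiments.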

Rattus norvegicus [3] = species: Rattus norvegicus; experiment: Percent stimulation or inhibition of protein kinase C III activity for protamine sulfate in the presence of EGTA.; set-up: concentration or dose not given beside the values; conditions: values are per cent of control
Procedure, shortened: (§2)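 Rat brain type III (α) PKC, purified, with protamine sulfate as substrate and 0.5 mM EGTA in place of Ca2+, phosphatidylserine and diolein; 5 mM magnesium acetate, 10 μM [32P]ATP. Most compounds at 10⁻⁴ M; percent of control activity.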

[4] = biological target: T1, Protein kinase C, PKC; classical (Rattus norvegicus); experiment: The percent stimulation or inhibition of protein kinase C III activity was determined for phosphatidylserine (PS) and diolein(PS+DO) in the presence of [Ca2+]; assay type: protein assay; set-up: concentration or dose not given beside the values; conditions: values are per cent of control
Procedure, shortened: (§3)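 Type III (α) PKC purified from rat brain soluble fraction, assayed with calf thymus H1 histone, 0.1 mM Ca2+, 5 mM magnesium acetate, 10 μM [32P]ATP, 2 μg/mL phosphatidylserine plus 0.2 μg/mL diolein. Compounds mostly at 10⁻⁴ M; activity expressed as percent of control.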

MCF7S [5] = experiment: Agonistic activity in MCF-7 cell proliferation.; assay type: functional, Homo sapiens
Procedure, shortened: (§4)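 MCF-7 cells grown in phenol red-free medium with 5% dextran-coated charcoal-treated serum, tested 10 pM to 1 μM. DNA content read after growth. Agonism expressed relative to the maximum response with E2 (=100%), whatever the concentration. EC50 (50% of maximum response) taken from two separate experiments.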

BT-20 [6] = experiment: (§5) Cytotoxic effect on ER-negative BT20 cell proliferation; assay type: functional; conditions: Homo sapiens
Procedure, shortened: (§6)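 ER-negative BT20 cells, no E2, test compound at 3–10 μM for 6 days. DNA read as percent of untreated control. IC30 is the concentration inhibiting growth by 30%; percent inhibition taken at 10⁻⁵ M. Means of two experiments, triplicate wells.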

MCF7S [7] = experiment: Cytostatic activity against MCF-7 cell proliferation.; assay type: functional, Homo sapiens; set-up: concentration or dose not given beside the values
Procedure, shortened: (§7)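 MCF-7 cells in phenol red-free charcoal-treated medium given 10⁻⁶ M E2 plus test compound (3–10 μM), 6 days of growth. DNA expressed as percent of E2-treated cells. IC30 is the concentration giving 30% inhibition. Percent inhibition taken at 10⁻⁵ M, or at 10⁻⁶ M in a second series. Means of two experiments.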

MCF7S [8] = experiment: (§8) Antagonist activity against MCF-7 cell proliferation; assay type: functional, Homo sapiens
Procedure, shortened: (§9)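 Phenol red-free MCF-7 cultures with 5% dextran-coated charcoal-treated serum, stimulated by 0.1 nM E2. Proliferation read as DNA content after 8 days relative to E2 alone. Percent antagonism is the inhibition at 10⁻⁶ M test compound versus 10⁻¹⁰ M E2. IC50 (50% of maximum response) from two separate experiments.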

BT-20 [9] = experiment: as §5; assay type: functional, Homo sapiens; set-up: concentration or dose not given beside the values; procedure, shortened: as §6
MCF7S [10] = experiment: Agonist activity against MCF-7 cell proliferation; assay type: functional, cell-based; conditions: Homo sapiens; procedure, shortened: as §4
[11] = biological target: Estrogen receptor (Bos taurus) (UniProt Q9XSB5+P49884); experiment: Relative binding affinity for calf uterus estrogen receptor after 2 hr at 0 degree C; assay type: protein assay
Procedure, shortened: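 Calf uterus cytosol ER incubated 2 h at 0 °C with [6,7-3H]-17β-estradiol and competitor. RBA given relative to estradiol (=100%), mean of at least four determinations.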

[12] = biological target: T1, Protein kinase C, PKC; classical (Rattus norvegicus); experiment: (§10) Percent stimulation or inhibition of protein kinase C with [Ca2+] for phosphatidylserine and diolein(PS+DO); assay type: protein assay; set-up: concentration or dose not given beside the values; conditions: values are per cent of control; procedure, shortened: as §3
[13] = biological target: T1, Protein kinase C, PKC; classical (Rattus norvegicus); experiment: Percent stimulation or inhibition of protein kinase C with [Ca2+] for phosphatidylserine (PS); assay type: protein assay; procedure, shortened: as §1
MCF7S [14] = experiment: as §8; assay type: functional, cell-based; conditions: Homo sapiens; procedure, shortened: as §9
MCF7S [15] = experiment: Cytotoxic effect on MCF-7 cell proliferation; assay type: functional; conditions: Homo sapiens; procedure, shortened: as §7
[16] = biological target: T1, Protein kinase C, PKC; classical (Rattus norvegicus); experiment: as §10; assay type: protein assay; conditions: for residual activity: values are per cent of control; procedure, shortened: as §3
Rattus norvegicus [17] = species: Rattus norvegicus; experiment: Percent stimulation or inhibition of protein kinase C with EGTA for protamine sulfate; conditions: concentration not given here; procedure, shortened: as §2

Compound | residual activity [1] | Inhibition (MCF7S [2]) | residual activity (Rattus norvegicus [3]) | residual activity [4] | Agonism (MCF7S [5]) | IC30 (BT-20 [6]) | Inhibition (MCF7S [7]) | Antagonism (MCF7S [8]) | Inhibition (BT-20 [9]) | EC50 (MCF7S [10]) | RBA [11] | residual activity [12] | residual activity [13] | residual activity ([13]; values are per cent of control) | IC50 (MCF7S [14]) | IC30 (MCF7S [15]) | residual activity [16] | inhibition (Rattus norvegicus [17]) | inhibition ([16]; concentration not given here)
CC/C(=C(/c1ccc(O)cc1)c1ccc(OCCN(C)C)cc1)c1ccccc1 | 32% | 74% | 100% | 14% | 61% |  |  |  |  |  |  |  |  |  |  |  |  |  | 
CC(C)C(Cl)=C(c1ccc(O)cc1)c1ccc(O)cc1 |  |  | 85% | 83% | 96% | 7600 nM | 30% | 12% | 45% | 0.16 nM | 70% |  |  |  |  |  |  |  | 
CCN(CC)CCOc1ccc(/C(=C(/C#N)c2ccccc2)c2ccc(O)cc2)cc1 | 20% |  |  |  | 16% |  | 77% |  |  |  |  | 2% | 20% |  |  |  |  |  | 
Oc1ccc(C(=C2CCCCCC2)c2ccc(O)cc2)cc1 |  |  | 93% | 71% | 96% |  | 16% | 21% | 20% | 2.65 nM | 17% |  |  |  |  |  |  |  | 
CN(C)Cc1cc(C(=C(C#N)c2ccccc2)c2ccc(O)c(CN(C)C)c2)ccc1O |  |  |  |  | 31% |  | 36% |  |  |  |  |  |  | 26% |  |  |  |  | 
CC(C)C=C(c1ccc(O)cc1)c1ccc(O)cc1 |  |  | 95% | 70% | 65% | 8400 nM | 22% | 5% | 40% | 18 nM | 58% |  |  |  |  |  |  |  | 
COc1ccc(/C(=C(/C#N)c2ccccc2)c2ccc(O)cc2)cc1 | 100% |  |  |  | 25% |  | 13% |  |  |  |  | 100% | 100% |  |  |  |  |  | 
CC(C)CCOc1ccc(C(=C(C#N)c2ccccc2)c2ccc(OCCC(C)C)cc2)cc1 | 118% |  | 78% | 86% | 0% | 9000 nM | 3% | 0% | 37% | > 1000 nM |  |  |  |  | > 1000 nM | > 10000 nM |  |  | 
CC(C)N(CCOc1ccc(C(=C(C#N)c2ccccc2)c2ccc(OCCN(C(C)C)C(C)C)cc2)cc1)C(C)C | 18% |  | 85% | 8% | 29% | 3200 nM | 97% | 79% | 89% | 0.84 nM | 0.03% |  |  |  | 325 nM | 2700 nM |  |  | 
CC/C(=C(/c1ccccc1)c1ccc(OCCN(C)C)cc1)c1ccccc1 | 36% |  |  |  | 100% |  | 79% |  |  |  |  | 30% | 36% |  |  |  |  |  | 
Oc1ccc(C(=C2CCCC2)c2ccc(O)cc2)cc1 |  |  | 40% | 42% | 100% |  | 6% | 1% | 10% | 130 nM | 23% |  |  |  |  |  |  |  | 
NCC(=C(c1ccc(O)cc1)c1ccc(O)cc1)c1ccccc1 | 78% |  | 20% | 53% | 76% | 20000 nM | 19% | 20% | 24% | 0.14 nM | 9.7% |  |  |  |  |  |  |  | 
CCN(CC)CCOc1ccc(C(C#N)=C(c2ccc(O)cc2)c2ccc(O)cc2)cc1 | 7% |  | 105% | 0% | 45% | 3000 nM | 68% | 50% | 50% | 0.8 nM |  |  |  |  | 200 nM | 6000 nM |  |  | 
CC(C)Oc1ccc(/C(=C(/C#N)c2ccccc2)c2ccc(O)cc2)cc1 |  |  |  |  | 22% |  | 57% |  |  |  |  | 94% | 170% |  |  |  |  |  | 
Cc1ccc(/C(=C(\C#N)c2ccccc2)c2ccc(O)cc2)cc1 |  |  |  |  | 53% |  | 60% |  |  |  |  | 87% |  | 119% |  |  | 87% |  | 
CN(C)c1ccc(C(=C(C#N)c2ccccc2)c2ccc(N(C)C)cc2)cc1 |  |  | 88% |  | 85% |  | 48% |  |  |  |  |  |  |  |  |  |  | 88% | 57%
N#C/C(=C(\c1ccccc1)c1ccc(O)cc1)c1ccccc1 | 107% |  | 90% |  | 99% |  | 30% |  |  |  |  | 87% |  |  |  |  |  |  | 
CC/C(=C(\c1ccccc1)c1ccc(OCCN(C)C)cc1)c1ccccc1 [TAMOXIFEN] | 49% |  | 107% |  | 21% |  | 49% |  |  |  |  | 21% |  |  |  |  |  |  | 
Oc1ccc(C(=C2CCCCC2)c2ccc(O)cc2)cc1 | 111% |  | 91% | 81% | 97% |  | 12% | 23% | 12% | 4.51 nM | 26% |  |  |  |  |  |  |  | 
CC(C)N(CCOc1ccc(C(C#N)=C(c2ccccc2)c2ccccc2)cc1)C(C)C |  |  | 103% | 23% | 93% | 9000 nM | 30% | 10% | 36% | 11 nM | 0.1% |  |  | 46% |  | 10000 nM |  |  | 
Cc1ccc(/C(=C(\C#N)c2ccc(O)cc2)c2ccc(O)cc2)cc1 |  |  |  |  | 73% |  | 54% |  |  |  |  | 68% |  | 88% |  |  | 68% |  | 

Source: ChEMBL document CHEMBL1126156, “Multivariate analysis by the minimum spanning tree method of the structural determinants of diphenylethylenes and triphenylacrylonitriles implicated in estrogen receptor binding, protein kinase C activity, and MCF7 cell proliferation” (J Med Chem, 1992)
